The source made the active and inactive calls. The rule behind the calls is not given here.
Columns and labels:
[1] = molecular target: Glycogen synthase kinase-3 alpha (Homo sapiens) (UniProt P49840); test: Activity of human GSK3-alpha kinase at 1 uM
[2] = molecular target: Homeodomain-interacting protein kinase 3 (Homo sapiens) (UniProt Q9H422); test: Activity of human HIPK3 kinase at 1 uM
[3] = molecular target: Tyrosine-protein kinase JAK3 (Homo sapiens) (UniProt P52333); test: Activity of human JAK3 kinase at 1 uM
Chain of Tyrosine-protein kinase JAK3 (Homo sapiens) (P52333 whole entry): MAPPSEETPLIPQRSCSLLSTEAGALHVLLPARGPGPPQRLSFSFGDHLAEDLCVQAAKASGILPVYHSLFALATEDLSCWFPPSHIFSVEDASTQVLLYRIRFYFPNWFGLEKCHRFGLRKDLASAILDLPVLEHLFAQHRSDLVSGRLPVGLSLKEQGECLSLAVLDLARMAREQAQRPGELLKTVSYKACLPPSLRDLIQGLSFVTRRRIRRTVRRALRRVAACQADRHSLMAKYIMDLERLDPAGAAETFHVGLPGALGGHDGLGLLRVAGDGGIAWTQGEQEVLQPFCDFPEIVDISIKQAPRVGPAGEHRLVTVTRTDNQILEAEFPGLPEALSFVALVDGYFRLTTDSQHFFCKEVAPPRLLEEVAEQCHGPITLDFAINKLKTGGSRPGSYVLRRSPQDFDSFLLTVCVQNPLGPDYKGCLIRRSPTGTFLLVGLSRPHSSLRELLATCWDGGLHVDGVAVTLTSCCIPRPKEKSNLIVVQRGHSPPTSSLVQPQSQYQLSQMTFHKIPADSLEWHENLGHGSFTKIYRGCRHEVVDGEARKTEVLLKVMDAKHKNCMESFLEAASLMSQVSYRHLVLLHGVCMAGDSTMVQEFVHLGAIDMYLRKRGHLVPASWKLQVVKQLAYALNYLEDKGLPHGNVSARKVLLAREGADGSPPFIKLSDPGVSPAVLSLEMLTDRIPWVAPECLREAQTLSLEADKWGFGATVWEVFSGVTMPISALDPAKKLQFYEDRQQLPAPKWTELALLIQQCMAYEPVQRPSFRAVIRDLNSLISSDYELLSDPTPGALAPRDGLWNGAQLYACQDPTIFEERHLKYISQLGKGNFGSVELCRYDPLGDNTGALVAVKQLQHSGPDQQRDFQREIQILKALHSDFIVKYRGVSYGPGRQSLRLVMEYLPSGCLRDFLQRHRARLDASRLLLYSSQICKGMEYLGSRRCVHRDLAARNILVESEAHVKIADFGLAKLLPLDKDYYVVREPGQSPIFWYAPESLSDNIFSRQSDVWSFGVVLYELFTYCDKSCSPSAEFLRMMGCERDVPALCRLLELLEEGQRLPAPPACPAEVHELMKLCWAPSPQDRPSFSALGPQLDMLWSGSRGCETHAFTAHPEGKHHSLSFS

[4] = molecular target: Serine/threonine-protein kinase STK11 (Homo sapiens) (UniProt Q15831); test: Activity of human LKB1 kinase at 1 uM
Chain of Serine/threonine-protein kinase STK11 (Homo sapiens) (Q15831 whole entry): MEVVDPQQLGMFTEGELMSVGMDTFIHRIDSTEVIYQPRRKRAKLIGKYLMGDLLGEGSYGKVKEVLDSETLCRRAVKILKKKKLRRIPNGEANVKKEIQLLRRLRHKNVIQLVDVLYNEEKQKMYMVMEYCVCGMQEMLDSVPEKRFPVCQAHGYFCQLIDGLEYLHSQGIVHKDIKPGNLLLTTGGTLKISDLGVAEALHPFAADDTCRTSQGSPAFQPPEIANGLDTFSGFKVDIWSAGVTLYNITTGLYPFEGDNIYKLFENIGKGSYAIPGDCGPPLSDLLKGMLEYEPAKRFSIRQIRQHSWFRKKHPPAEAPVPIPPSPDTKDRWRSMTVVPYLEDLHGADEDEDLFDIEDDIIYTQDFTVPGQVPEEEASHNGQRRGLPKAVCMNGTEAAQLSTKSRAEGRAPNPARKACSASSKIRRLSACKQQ

[5] = molecular target: Serine/threonine-protein kinase 10 (Homo sapiens) (UniProt O94804); test: Activity of human LOK kinase at 1 uM
[6] = molecular target: Dual specificity mitogen-activated protein kinase kinase 1 (Homo sapiens) (UniProt Q02750); test: Activity of human MEK1 kinase at 1 uM
[7] = molecular target: Maternal embryonic leucine zipper kinase (Homo sapiens) (UniProt Q14680); test: Activity of human MELK kinase at 1 uM
Method in brief: (§1)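 Single-point kinase profiling: each kinase in a 226-kinase panel tested with compound at 1 μM and ATP at 10 μM in every assay, run by an external screening service.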

[8] = molecular target: Ribosomal protein S6 kinase alpha-4 (Homo sapiens) (UniProt O75676); test: Activity of human MSK2 kinase at 1 uM; method in brief: as §1
[9] = molecular target: Serine/threonine-protein kinase Nek2 (Homo sapiens) (UniProt P51955); test: Activity of human NEK2 kinase at 1 uM
[10] = molecular target: Serine/threonine-protein kinase PAK 4 (Homo sapiens) (UniProt O96013); test: Activity of human PAK4 kinase at 1 uM
Method in brief: (§2)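 Single-point screen in a 226-kinase panel run by an outside service. Test compound at 1 μM with ATP at 10 μM in every assay. Other assay conditions are not given.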

[11] = molecular target: Platelet-derived growth factor receptor alpha (Homo sapiens) (UniProt P16234); test: Activity of human PDGFRalpha kinase at 1 uM; method in brief: as §2
Bos taurus = species on record: Bos taurus; test: Activity of bovine PKA kinase at 1 uM
Homo sapiens [12] = species on record: Homo sapiens; test: Activity of human PKA kinase at 1 uM; method in brief: as §2
[13] = molecular target: Protein kinase C epsilon type (Homo sapiens) (UniProt Q02156); test: Activity of human PKCepsilon kinase at 1 uM; method in brief: as §1
[14] = molecular target: Protein kinase C eta type (Homo sapiens) (UniProt P24723); test: Activity of human PKCeta kinase at 1 uM; method in brief: as §2
[15] = molecular target: Protein kinase C zeta type (Homo sapiens) (UniProt Q05513); test: Activity of human PKCzeta kinase at 1 uM; method in brief: as §2
[16] = molecular target: Tyrosine-protein kinase FRK (Homo sapiens) (UniProt P42685); test: Activity of human PTK5 kinase at 1 uM; method in brief: as §2
[17] = molecular target: Proto-oncogene tyrosine-protein kinase receptor Ret (Homo sapiens) (UniProt P07949); test: Activity of human Ret kinase at 1 uM
Chain of Proto-oncogene tyrosine-protein kinase receptor Ret (Homo sapiens) (P07949 whole entry): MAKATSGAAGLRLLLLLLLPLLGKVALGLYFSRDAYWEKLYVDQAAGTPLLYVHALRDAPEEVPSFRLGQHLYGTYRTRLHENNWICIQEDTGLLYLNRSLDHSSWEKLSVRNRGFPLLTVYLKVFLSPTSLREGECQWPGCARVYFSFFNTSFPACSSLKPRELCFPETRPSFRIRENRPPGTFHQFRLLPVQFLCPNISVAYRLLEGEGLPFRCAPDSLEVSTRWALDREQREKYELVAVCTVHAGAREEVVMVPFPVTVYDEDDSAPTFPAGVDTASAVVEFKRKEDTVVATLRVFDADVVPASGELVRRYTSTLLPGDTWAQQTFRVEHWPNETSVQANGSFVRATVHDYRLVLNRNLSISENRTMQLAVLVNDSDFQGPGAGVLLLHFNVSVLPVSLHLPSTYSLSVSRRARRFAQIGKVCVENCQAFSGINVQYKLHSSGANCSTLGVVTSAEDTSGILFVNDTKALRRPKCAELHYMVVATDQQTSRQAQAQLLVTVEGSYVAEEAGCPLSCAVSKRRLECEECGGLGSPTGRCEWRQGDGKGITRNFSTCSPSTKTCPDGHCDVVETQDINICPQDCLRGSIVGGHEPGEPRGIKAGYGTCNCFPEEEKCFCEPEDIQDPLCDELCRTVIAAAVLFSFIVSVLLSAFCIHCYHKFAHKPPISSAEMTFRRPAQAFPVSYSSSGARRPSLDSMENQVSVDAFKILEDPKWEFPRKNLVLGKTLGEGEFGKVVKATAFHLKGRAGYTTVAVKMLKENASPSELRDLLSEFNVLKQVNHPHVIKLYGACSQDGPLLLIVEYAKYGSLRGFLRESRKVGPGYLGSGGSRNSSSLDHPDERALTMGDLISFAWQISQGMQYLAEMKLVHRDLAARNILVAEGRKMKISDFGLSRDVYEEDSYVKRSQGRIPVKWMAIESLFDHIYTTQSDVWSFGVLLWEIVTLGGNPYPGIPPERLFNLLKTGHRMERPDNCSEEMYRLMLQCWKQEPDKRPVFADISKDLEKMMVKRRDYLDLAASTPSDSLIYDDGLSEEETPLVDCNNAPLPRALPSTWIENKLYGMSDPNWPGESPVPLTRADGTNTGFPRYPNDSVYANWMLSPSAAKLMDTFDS
Method in brief: (§3)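 Single-concentration screen across a 226-kinase panel run by an outside provider; test compound at 1 μM with 10 μM ATP in every assay. Other conditions not detailed.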

[18] = molecular target: Serine/threonine-protein kinase Sgk2 (Homo sapiens) (UniProt Q9HBY8); test: Activity of human SGK2 kinase at 1 uM; method in brief: as §2
Chain of Serine/threonine-protein kinase Sgk2 (Homo sapiens) (Q9HBY8 whole entry): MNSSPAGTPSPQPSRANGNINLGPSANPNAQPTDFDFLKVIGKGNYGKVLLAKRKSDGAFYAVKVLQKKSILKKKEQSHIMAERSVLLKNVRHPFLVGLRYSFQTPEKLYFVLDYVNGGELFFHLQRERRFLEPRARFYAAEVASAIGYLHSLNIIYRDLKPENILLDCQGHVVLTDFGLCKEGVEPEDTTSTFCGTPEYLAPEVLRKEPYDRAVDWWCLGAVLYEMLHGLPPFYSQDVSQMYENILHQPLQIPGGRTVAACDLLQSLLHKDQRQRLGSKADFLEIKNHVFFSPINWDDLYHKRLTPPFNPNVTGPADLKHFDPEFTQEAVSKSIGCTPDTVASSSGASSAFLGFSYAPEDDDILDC

[19] = molecular target: SRSF protein kinase 1 (Homo sapiens) (UniProt Q96SB4); test: Activity of human SRPK1 kinase at 1 uM; method in brief: as §3
[20] = molecular target: Tyrosine-protein kinase SYK (Homo sapiens) (UniProt P43405); test: Activity of human Syk kinase at 1 uM; method in brief: as §2
[21] = molecular target: Testis-specific serine/threonine-protein kinase 2 (Homo sapiens) (UniProt Q96PF2); test: Activity of human TSSK2 kinase at 1 uM; method in brief: as §2
Chain of Testis-specific serine/threonine-protein kinase 2 (Homo sapiens) (Q96PF2 whole entry, the tested form may be a part): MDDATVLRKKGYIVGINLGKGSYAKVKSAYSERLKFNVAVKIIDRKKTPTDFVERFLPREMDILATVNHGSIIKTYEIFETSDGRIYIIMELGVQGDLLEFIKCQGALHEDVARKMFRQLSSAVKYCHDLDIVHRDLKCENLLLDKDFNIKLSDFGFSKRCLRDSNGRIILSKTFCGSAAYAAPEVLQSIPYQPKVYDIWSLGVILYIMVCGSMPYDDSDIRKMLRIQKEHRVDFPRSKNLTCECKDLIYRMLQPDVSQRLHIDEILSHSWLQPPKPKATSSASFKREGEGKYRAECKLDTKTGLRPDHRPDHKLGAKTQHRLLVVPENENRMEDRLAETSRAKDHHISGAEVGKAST

[22] = molecular target: Discoidin domain-containing receptor 2 (Homo sapiens) (UniProt Q16832); test: Activity of human DDR2 kinase at 1 uM
[23] = molecular target: Serine/threonine-protein kinase 17A (Homo sapiens) (UniProt Q9UEE5); test: Activity of human DRAK1 kinase at 1 uM; method in brief: as §1
[24] = molecular target: Ephrin type-A receptor 3 (Homo sapiens) (UniProt P29320); test: Activity of human EphA3 kinase at 1 uM
[25] = molecular target: Ephrin type-A receptor 4 (Homo sapiens) (UniProt P54764); test: Activity of human EphA4 kinase at 1 uM
[26] = molecular target: Serine/threonine-protein kinase WNK2 (Homo sapiens) (UniProt Q9Y3S1); test: Activity of human WNK2 kinase at 1 uM; method in brief: as §3
[27] = molecular target: Serine/threonine-protein kinase WNK3 (Homo sapiens) (UniProt Q9BYP7); test: Activity of human WNK3 kinase at 1 uM; method in brief: as §2
[28] = molecular target: Tyrosine-protein kinase Yes (Homo sapiens) (UniProt P07947); test: Activity of human Yes kinase at 1 uM; method in brief: as §3
Chain of Tyrosine-protein kinase Yes (Homo sapiens) (P07947 2-543 limits assumed): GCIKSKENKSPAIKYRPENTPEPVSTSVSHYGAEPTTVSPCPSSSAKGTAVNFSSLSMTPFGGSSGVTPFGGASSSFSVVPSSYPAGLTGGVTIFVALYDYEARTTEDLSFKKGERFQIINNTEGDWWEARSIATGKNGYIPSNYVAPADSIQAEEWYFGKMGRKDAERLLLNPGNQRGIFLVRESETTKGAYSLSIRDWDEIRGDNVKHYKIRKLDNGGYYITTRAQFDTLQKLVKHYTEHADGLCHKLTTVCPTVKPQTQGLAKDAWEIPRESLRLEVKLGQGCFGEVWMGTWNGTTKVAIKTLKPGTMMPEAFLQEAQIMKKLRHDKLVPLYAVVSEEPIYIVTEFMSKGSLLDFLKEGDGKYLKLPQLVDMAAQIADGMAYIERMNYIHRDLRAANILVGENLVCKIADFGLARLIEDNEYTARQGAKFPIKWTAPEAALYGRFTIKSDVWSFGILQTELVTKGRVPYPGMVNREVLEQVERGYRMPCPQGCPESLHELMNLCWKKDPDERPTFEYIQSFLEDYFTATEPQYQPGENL

[29] = Inhibition of CDK2E by radioactive flashplate assay
[30] = molecular target: ALK tyrosine kinase receptor (Homo sapiens) (UniProt Q9UM73); test: Activity of human ALK kinase at 1 uM
[31] = molecular target: Activin receptor type-1B (Homo sapiens) (UniProt P36896); test: Activity of human ALK4 kinase at 1 uM
[32] = molecular target: Tyrosine-protein kinase receptor UFO (Homo sapiens) (UniProt P30530); test: Activity of human Axl kinase at 1 uM; method in brief: as §1
[33] = molecular target: Calcium/calmodulin-dependent protein kinase type II subunit delta (Homo sapiens) (UniProt Q13557); test: Activity of human CaMK2delta kinase at 1 uM; method in brief: as §1
[34] = molecular target: Cyclin-dependent kinase 2/cyclin A (Homo sapiens) (UniProt P24941+P20248+P78396); test: Activity of human CDK2/cyclin A kinase at 1 uM; type: protein-complex assay
Homo sapiens [35] = species on record: Homo sapiens; test: Activity of human CDK5/p25 kinase at 1 uM
Homo sapiens [36] = species on record: Homo sapiens; test: Activity of human CDK5/p35 kinase at 1 uM
[37] = molecular target: Serine/threonine-protein kinase Chk1 (Homo sapiens) (UniProt O14757); test: Activity of human CHK1 kinase at 1 uM; method in brief: as §1
Chain of Serine/threonine-protein kinase Chk1 (Homo sapiens) (O14757 whole entry): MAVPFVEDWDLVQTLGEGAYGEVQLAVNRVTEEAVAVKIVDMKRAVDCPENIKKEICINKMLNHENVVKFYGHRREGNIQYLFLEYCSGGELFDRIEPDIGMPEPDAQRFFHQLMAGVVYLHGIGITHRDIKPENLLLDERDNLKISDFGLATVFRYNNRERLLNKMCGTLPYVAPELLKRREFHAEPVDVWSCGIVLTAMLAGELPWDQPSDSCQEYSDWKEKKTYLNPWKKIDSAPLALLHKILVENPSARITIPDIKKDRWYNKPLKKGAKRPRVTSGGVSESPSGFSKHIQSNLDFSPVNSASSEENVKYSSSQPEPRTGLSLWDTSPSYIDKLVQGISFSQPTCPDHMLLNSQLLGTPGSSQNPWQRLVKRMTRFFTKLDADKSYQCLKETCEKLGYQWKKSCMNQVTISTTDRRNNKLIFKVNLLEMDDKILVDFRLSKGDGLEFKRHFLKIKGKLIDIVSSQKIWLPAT

PC-3 [38] = test: Induction of apoptosis in human PC3 cells assessed as PARP cleavage at 4 uM after 24 hrs by Western blot method; type: functional, cell-based
NCI-H460 = test: Antiproliferative activity against human H460 cells after 96 hrs by BrdU cell proliferation ELISA; type: functional, cell-based; conditions: NCI-H460, 96 h
Method in brief: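 BrdU incorporation proliferation assay on cultured human tumor lines; IC50 values derived from growth inhibition.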

PC-3 [39] = test: Cell cycle arrest in human PC3 cells by accumulation at G2/M phase at 4 uM after 24 hrs by flow cytometry relative to control; type: functional
Method in brief: (§4)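 DNA content profiles by flow cytometry of PC-3 prostate tumor cells exposed to drug diluted in DMSO for 24 or 48 h. Phase distribution was compared with DMSO-treated control cells.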

PC-3 [40] = test: Cell cycle arrest in human PC3 cells by accumulation at G1 phase at 1 uM after 48 hrs by flow cytometry relative to control; type: functional; method in brief: as §4
PC-3 [41] = test: Cell cycle arrest in human PC3 cells by accumulation at G1 phase at 4 uM after 48 hrs by flow cytometry relative to control; type: functional; method in brief: as §4
PC-3 [42] = test: Cell cycle arrest in human PC3 cells by accumulation at S phase at 4 uM after 48 hrs by flow cytometry relative to control; type: functional; method in brief: as §4

Chain of Glycogen synthase kinase-3 alpha (Homo sapiens) (P49840 2-483 limits assumed): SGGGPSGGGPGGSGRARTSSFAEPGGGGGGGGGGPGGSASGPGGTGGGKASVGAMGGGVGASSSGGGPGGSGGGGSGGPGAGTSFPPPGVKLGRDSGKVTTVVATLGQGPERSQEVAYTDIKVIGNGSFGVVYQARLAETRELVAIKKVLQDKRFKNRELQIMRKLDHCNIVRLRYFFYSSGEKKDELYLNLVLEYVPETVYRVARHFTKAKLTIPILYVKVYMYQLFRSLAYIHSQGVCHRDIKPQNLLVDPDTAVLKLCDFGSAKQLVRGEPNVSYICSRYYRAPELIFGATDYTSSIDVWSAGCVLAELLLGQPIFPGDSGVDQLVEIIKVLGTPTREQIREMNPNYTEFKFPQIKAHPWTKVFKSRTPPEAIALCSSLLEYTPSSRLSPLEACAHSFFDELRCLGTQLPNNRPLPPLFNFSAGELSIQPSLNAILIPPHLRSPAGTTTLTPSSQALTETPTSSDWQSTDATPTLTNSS

Activity [1]: 110%
Activity [2]: 111%
Activity [3]: 100%
Activity [4]: 101%
Activity [5]: 95%
Activity [6]: 110%
Activity [7]: 79%
Activity [8]: 106%
Activity [9]: 110%
Activity [10]: 96%
Activity [11]: 110%
Activity (Bos taurus): 86%
Activity (Homo sapiens [12]): 100%
Activity [13]: 123%
Activity [14]: 120%
Activity [15]: 99%
Activity [16]: 90%
Activity [17]: 80%
Activity [18]: 100%
Activity [19]: 105%
Activity [20]: 99%
Activity [21]: 101%
Activity [22]: 87%
Activity [23]: 60%
Activity [24]: 88%
Activity [25]: 90%
Activity [26]: 109%
Activity [27]: 88%
Activity [28]: 20%
IC50 [29]: > 100000 nM
Activity [30]: 95%
Activity [31]: 115%
Activity [32]: 41%
Activity [33]: 123%
Activity [34]: 96%
Activity (Homo sapiens [35]): 94%
Activity (Homo sapiens [36]): 100%
Activity [37]: 109%
IC50 (NCI-H460): 110 nM
Compound: O=C(O)c1ccc(Nc2ncc3c(n2)-c2ccc(Cl)cc2C(c2c(F)cccc2F)=NC3)cc1 [MLN-8054]
Activity (PC-3 [38]): Active
Activity (PC-3 [39]): 58.8%
Activity (PC-3 [40]): 23%
Activity (PC-3 [41]): 12.9%
Activity (PC-3 [42]): 4.9%

From ChEMBL document CHEMBL1147076, “Antitumor activity of MLN8054, an orally active small-molecule inhibitor of Aurora A kinase” (Proc Natl Acad Sci U S A, 2007)
